Measured values: ChEMBL document CHEMBL1153581, “Synthesis, antiviral and anticancer activity of some novel thioureas derived from N-(4-nitro-2-phenoxyphenyl)-methanesulfonamide” (Eur J Med Chem, 2009)
In brackets after ≈: the same amount, converted by molar mass.

Columns and labels:
[1] = tested on: Human immunodeficiency virus 2; experiment: Antiviral activity against HIV-2 ROD infected in human MT4 cells assessed as protection against virus-induced cytopathogenicity at 125 ug/ml; format: functional, ISOLATE ROD
How it was run: (§1)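 MT-4 cells infected with HIV-1 (IIIB) or HIV-2 (ROD), with maximum protection (%) against virus-induced cytopathicity recorded at 125 of compound.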

[2] = tested on: Respiratory syncytial virus; experiment: Antiviral activity against RSV infected in human HeLa cells assessed as protection against virus-induced cytopathogenicity; format: functional
[3] = tested on: Human respirovirus 3; experiment: Antiviral activity against Parainfluenza-3 virus infected in african green monkey Vero cells assessed as protection against virus-induced cytopathogenicity; format: functional
[4] = tested on: Human alphaherpesvirus 2; experiment: Antiviral activity against Herpes simplex virus 2 infected in HEL cells assessed as protection against in virus-induced cytopathogenicity; format: functional
[5] = tested on: Human immunodeficiency virus 1; experiment: Antiviral activity against HIV-1 3B infected in human MT4 cells assessed as protection against virus-induced cytopathogenicity at 125 ug/ml; format: functional; how it was run: as §1
[6] = tested on: Human immunodeficiency virus 2; experiment: Antiviral activity against HIV-2 ROD infected human MT4 cells assessed as protection against virus-induced cytopathogenicity; format: functional, organism-based; settings: Human immunodeficiency virus 2, ISOLATE ROD
How it was run: (§2)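 HIV-1 (IIIB) or HIV-2 (ROD) infection of MT-4 cells, scored as protection against virus-induced cytopathicity. IC50 was derived from protection.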

[7] = tested on: Human alphaherpesvirus 3; experiment: Antiviral activity against thymidine kinase deficient Varicella Zoster Virus 07/1 infected in HEL cells assessed as reduction in virus plaque formation; format: functional, organism-based; settings: Human alphaherpesvirus 3, 07/1, HEL
How it was run: (§3)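 Plaque reduction in HEL cells against CMV (AD-169, Davis) or VZV (TK⁺ OKA, TK⁻ 07/1), using a virus input of 20 PFU. EC50 is the concentration that reduced plaque formation by 50%.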

[8] = tested on: Vesicular stomatitis virus; experiment: Antiviral activity against sVesicular stomatitis virus infected in HEL cells assessed as protection against virus-induced cytopathogenicity; format: functional
[9] = tested on: Human alphaherpesvirus 1; experiment: Antiviral activity against acyclovir-resistant thymidine kinase-deficient HSV1 KOS infected in human HEL cells assessed as protection against virus-induced cytopathogenicity; format: functional; settings: Human alphaherpesvirus 1, KOS
[10] = Cytotoxicity against Varicella Zoster Virus infected human […] cells assessed as reduction in cell growth; format: cell-based
[11] = Cytotoxicity against african green monkey Vero cells assessed as change in cell morphology; format: cell-based; settings: chlorocebus sabaeus
How it was run: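 Vero cell cultures were used for the broad-spectrum antiviral screen. The MCC endpoint is the lowest concentration that causes a microscopically detectable alteration of cell morphology. Activity was called when 5 × MIC < MCC.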

[12] = tested on: Punta Toro virus; experiment: Antiviral activity against Punta Toro virus infected in african green monkey Vero cells assessed as protection against virus-induced cytopathogenicity; format: functional
[13] = tested on: Sindbis virus; experiment: Antiviral activity against Sindbis virus infected in african green monkey Vero cells assessed as protection against virus-induced cytopathogenicity; format: functional
[14] = Cytotoxicity against Varicella Zoster Virus infected human […] cells assessed as change in cell morphology; format: cell-based
[15] = Cytotoxicity against HEL cells assessed as change in cell morphology; format: cell-based; settings: human
How it was run: (§4)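 HEL cell cultures examined under the microscope. Minimal cytotoxic concentration (MCC) is the concentration that causes a microscopically detectable alteration of cell morphology. Compounds were tested at subtoxic concentrations alongside the antiviral tests.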

[16] = tested on: Coxsackievirus B4; experiment: Antiviral activity against Coxsackievirus B4 infected in human HeLa cells assessed as protection against virus-induced cytopathogenicity; format: functional; settings: Enterovirus B
[17] = tested on: Vesicular stomatitis virus; experiment: Antiviral activity against Vesicular stomatitis virus infected in human HeLa cells assessed as protection against virus-induced cytopathogenicity; format: functional
[18] = Cytotoxicity against Cytomegalovirus infected HEL cells assessed as reduction in cell growth; format: cell-based; settings: human
[19] = tested on: Cytomegalovirus; experiment: Antiviral activity against Cytomegalovirus Davis infected in HEL cells assessed as reduction in virus plaque formation; format: functional, organism-based; settings: Human betaherpesvirus 5, Davis; how it was run: as §3
[20] = tested on: Human immunodeficiency virus 1; experiment: Antiviral activity against HIV-1 3B infected human MT4 cells assessed as protection against virus-induced cytopathogenicity; format: functional, organism-based; settings: Human immunodeficiency virus 1, 3B; how it was run: as §2
[21] = tested on: Human alphaherpesvirus 1; experiment: Antiviral activity against HSV1 KOS infected in HEL cells assessed as protection against virus-induced cytopathogenicity; format: functional; settings: Human alphaherpesvirus 1, KOS
[22] = tested on: Human betaherpesvirus 5; experiment: Antiviral activity against Cytomegalovirus AD169 infected in HEL cells assessed as reduction in virus plaque formation; format: functional, organism-based; settings: Human betaherpesvirus 5, AD169, HEL; how it was run: as §3
[23] = tested on: Coxsackievirus B4; experiment: Antiviral activity against Coxsackievirus B4 infected in african green monkey Vero cells assessed as protection against virus-induced cytopathogenicity; format: functional; settings: Enterovirus B
[24] = tested on: Human alphaherpesvirus 3; experiment: Antiviral activity against Varicella Zoster Virus OKA infected in HEL cells assessed as reduction in virus plaque formation; format: functional, organism-based; settings: Human alphaherpesvirus 3, OKA; how it was run: as §3
[25] = Cytotoxicity against Cytomegalovirus infected HEL cells assessed as change in cell morphology; format: cell-based; settings: human; how it was run: as §4
[26] = tested on: HeLa; experiment: Cytotoxicity against human HeLa cells assessed as change in cell morphology; format: functional
How it was run: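 The minimum cytotoxic concentration (MCC) is the concentration causing a microscopically detectable alteration of cell morphology in the uninfected host cell culture.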

[27] = tested on: Mammalian orthoreovirus 1; experiment: Antiviral activity against Reovirus 1 infected in african green monkey Vero cells assessed as protection against virus-induced cytopathogenicity; format: functional
[28] = Cytotoxicity against HIV-1 3B infected human MT4 cells; format: cell-based; settings: HIV-1 3B-infected MT4 cells
[29] = Selectivity index, ratio of MCC for HEL cells to MIC50 for vesicular stomatitis virus; format: functional
How it was run: (§5)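 In HEL cell cultures, SI = MCC/MIC. MCC is the concentration giving microscopically detectable alteration of HEL cell morphology, and MIC is the minimal concentration effective against vaccinia or VSV cytopathicity.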

[30] = Selectivity index, ratio of MCC for HEL cells to MIC50 for vaccinia virus; format: functional; how it was run: as §5

Structure (SMILES)	MIC50 [2] [µg/mL]	MIC50 [3] [µg/mL]	MIC50 [4] [µg/mL]	IC50 [6] [µg/mL]	EC50 [7] [µg/mL]	MIC50 [8] [µg/mL]	MIC50 [9] [µg/mL]	CC50 [10] [µg/mL]	MCC [11] [µg/mL]	MIC50 [12] [µg/mL]	MIC50 [13] [µg/mL]	CC50 [14] [µg/mL]	MCC [15] [µg/mL]	MIC50 [16] [µg/mL]	MIC50 [17] [µg/mL]	CC50 [18] [µg/mL]	EC50 [19] [µg/mL]	IC50 [20] [µg/mL]	MIC50 [21] [µg/mL]	EC50 [22] [µg/mL]	other results
CCNC(=S)Nc1ccc(NS(C)(=O)=O)c(Oc2ccccc2)c1	> 40	≥ 24	120 (≈ 328 µM)	65.9 (≈ 180 µM)	> 100	> 200	120 (≈ 328 µM)	> 100	200	> 40	> 40	> 100	> 200	> 40	> 40	> 100	> 100	54.8 (≈ 150 µM)	120 (≈ 328 µM)	> 100	Activity [1]: 89.5%; Activity [5]: 97%; MIC50 [23]: > 40 µg/mL; EC50 [24]: > 100 µg/mL; CC50 [25]: > 100 µg/mL; MCC [26]: 200 µg/mL; MIC50 [27]: > 40 µg/mL; CC50 [28]: > 125 µg/mL
CS(=O)(=O)Nc1ccc(NC(=S)NCCc2ccccc2)cc1Oc1ccccc1	> 8	> 1.6	> 8	> 20.8	> 20	> 8	> 8	48 (≈ 109 µM)	8	> 1.6	> 1.6	≥ 100	40	> 8	> 8	48 (≈ 109 µM)	> 20	> 20.8	> 8	> 20	MIC50 [23]: > 1.6 µg/mL; EC50 [24]: > 20 µg/mL; CC50 [25]: 100 µg/mL (≈ 226 µM); MCC [26]: 40 µg/mL; MIC50 [27]: > 1.6 µg/mL; CC50 [28]: 20.8 µg/mL (≈ 47.1 µM)
CS(=O)(=O)Nc1ccc(NC(=S)NC2CCCCC2)cc1Oc1ccccc1	> 8	> 1.6	> 8	> 35.3	> 0.8	> 8	> 8	82.4 (≈ 196 µM)	8	> 1.6	> 1.6	≥ 4	40	> 8	> 8	33.6 (≈ 80.1 µM)	> 4	> 35.3	> 8	> 4	MIC50 [23]: > 1.6 µg/mL; EC50 [24]: > 20 µg/mL; CC50 [25]: 20 µg/mL (≈ 47.7 µM); MCC [26]: 40 µg/mL; MIC50 [27]: > 1.6 µg/mL; CC50 [28]: 35.3 µg/mL (≈ 84.1 µM)
CS(=O)(=O)Nc1ccc(NC(=S)Nc2ccc([N+](=O)[O-])cc2)cc1Oc1ccccc1	> 8	> 8	> 8	> 15.2	> 20	8 (≈ 17.4 µM)	8 (≈ 17.4 µM)	> 100	40	> 8	> 8	100 (≈ 218 µM)	40	> 8	> 8	> 100	54.7 (≈ 119 µM)	> 15.2	> 8	54.7 (≈ 119 µM)	Selectivity Index [29]: 5; Selectivity Index [30]: 5; MIC50 [23]: > 8 µg/mL; EC50 [24]: > 20 µg/mL; CC50 [25]: > 100 µg/mL; MCC [26]: 40 µg/mL; MIC50 [27]: > 8 µg/mL; CC50 [28]: 15.2 µg/mL (≈ 33.1 µM)
